This is an account of results in ChEMBL document CHEMBL1130979, “Synthesis, X-ray crystal structure, and biological activity of FR186054, a novel, potent, orally active inhibitor of acyl-CoA:cholesterol O-acyltransferase (ACAT) bearing a pyrazole ring” (Bioorg Med Chem Lett, 1998).

Holding throughout (type): functional
Assay [1] deals with Rattus norvegicus. The assay is described as follows: Hypocholesterolemic activity to reduce plasma total cholesterol level by 50% after dietary administration in cholesterol-fed rats. To be noted: feed or water. In short, it runs like this:
(§1)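 Male rats (n = 4) received compound admixed in diet supplemented with 1% cholesterol and 0.5% cholic acid for 7 days. Plasma total cholesterol then measured, percent change vs control calculated. Reported as percent reduction at the dose given or as ED50 (dose lowering total cholesterol by 50%). Significance by unpaired two-tailed Student's t-test.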

The test system of assay [2] is Rattus norvegicus. The assay is described as follows: Hypocholesterolemic activity by administration of gavage in PEG400 as a vehicle in cholesterol-fed rats. To be noted: po. An outline of the steps: (§2)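 Male rats (n = 4) made hypercholesterolemic on diet with 1% cholesterol and 0.5% cholic acid for 2 days. Compound then dissolved in PEG400 and given orally by gavage once daily in the evening for 3 days, cholesterol-enriched diet continued. Plasma total cholesterol measured; ED50 = dose lowering plasma total cholesterol by 50% of control.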

For assay [3], the system named is Rattus norvegicus. Put plainly: Hypocholesterolemic activity by administration of gavage in PEG400 as a vehicle in cholesterol-fed rats. As to conditions: po. In short, it runs like this:
as §2

Assay [4] has as its system Rattus norvegicus. Put plainly: Percent reduction in total cholesterol at less than 0.1 mg/kg dose. An outline of the steps:
as §1

For assay [5], the system named is Rattus norvegicus. The assay is described as follows: Percent reduction in total cholesterol at greater than 1 mg/kg dose. An outline of the steps: as §1

Molecules are shown by their SMILES. Bounds are passed on as bounds.

`O=C(Nc1c(F)cc(F)cc1F)N(Cc1ccccc1)Cc1cccc(-c2cc[nH]n2)c1`: the ED50 in assay [1] was determined as 0.096 mg/kg; in assay [2] it was 8.6 mg/kg.

On to `CSc1cc(C)nc(SC)c1NC(=O)N(Cc1ccccc1)Cc1cccc(-c2cc[nH]n2)c1`, for which the values for the ED50 in assay [3] and in assay [1] were 0.44 mg/kg and 0.046 mg/kg, respectively.

With `CCCCCCCN(Cc1ccc(CC(C)(C)C)cc1)C(=O)Nc1ccc(F)cc1F` [CL-277082], in assay [1], the ED50 came to 5 mg/kg.

`CSc1cc(C)nc(SC)c1NC(=O)N(Cc1ccc(N(C)C)cc1)Cc1cccc(-c2cc[nH]n2)c1`: the ED50 in assay [1] was below 0.1 mg/kg. Moreover, the Reduction in assay [4] is listed as 61%.

For `CSc1cc(C)nc(SC)c1NC(=O)N(Cc1ccc(F)cc1)Cc1cccc(-c2cc[nH]n2)c1`, the ED50 in assay [1] is below 0.1 mg/kg. The Reduction in assay [4] is listed as 66%.

In the case of `COc1ccc(CN(Cc2cccc(-c3cc[nH]n3)c2)C(=O)Nc2c(SC)cc(C)nc2SC)cc1`, the ED50 in assay [1] is below 0.1 mg/kg. Further, in assay [4], the Reduction came to 81%.

The compound `Cc1cc(C)c(NC(=O)N(Cc2ccccc2)Cc2cccc(-c3cc[nH]n3)c2)c(C)c1` came in with an ED50 in assay [1] above 1 mg/kg. The same compound showed a Reduction in assay [5] of 36%.
